Reference: ChEMBL document CHEMBL1149565, “Identification of a novel series of benzimidazoles as potent and selective antagonists of the human melanocortin-4 receptor” (Bioorg Med Chem Lett, 2007)
Activity calls are given as the source filed them. The rule behind the calls is not given here.

Tests used:
Melanocortin receptor 3 = Melanocortin receptor 3 (Homo sapiens, UniProt P41968); test: Displacement of [125I]NDP-alphaMSH from human melanocortin 3 receptor expressed in CHOK1 cells; type: cell-based, CHO-K1
Chain of Melanocortin receptor 3 (P41968 whole entry): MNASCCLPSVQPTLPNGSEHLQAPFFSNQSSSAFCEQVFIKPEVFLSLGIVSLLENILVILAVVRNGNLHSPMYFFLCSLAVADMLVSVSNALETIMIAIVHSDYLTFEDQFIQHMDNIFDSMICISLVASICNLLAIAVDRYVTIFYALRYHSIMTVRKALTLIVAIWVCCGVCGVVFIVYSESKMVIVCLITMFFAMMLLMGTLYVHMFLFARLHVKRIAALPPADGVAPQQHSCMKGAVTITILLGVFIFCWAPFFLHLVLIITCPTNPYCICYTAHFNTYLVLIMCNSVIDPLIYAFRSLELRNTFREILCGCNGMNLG
Summary of the method: (§1)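 Membranes from CHO-K1 cells stably expressing human MC1, MC3, MC4 or MC5 receptor, 1–10 µg protein/well, in 50 mM Tris-HCl pH 7.4 with 0.2% BSA, 5 mM MgCl2, 1 mM CaCl2, 0.1 mg/mL bacitracin. Incubated with increasing test compound and 0.1–0.3 nM [125I]NDP-α-MSH, 90–120 min at 37 °C depending on subtype. Filtration on PEI-presoaked GF/C filters, cold buffer washes, radioactivity counted; nonlinear regression; three independent measurements.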

[1] = Half life in Sprague-Dawley rat at 4.5 umol/kg, iv; type: ADME, organism-based; conditions: in vivo
Summary of the method: (§2)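 Fed male Sprague–Dawley rats, three per time point, given 4.5 µmol/kg intravenously via penile vein in 1 ml/kg 10% DMA/90% propanediol. Under deep isoflurane anaesthesia, blood taken from vena cava at 1, 15, 30, 60, 90 and 120 min, centrifuged 2000g, 15 min, 4 °C. Plasma and brain levels measured; brain/blood ratio from AUC.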

[2] = Ratio of drug level in brain to blood in Sprague-Dawley rat at 4.5 umol/kg, iv; type: ADME, tissue-based; conditions: read-out: Ratio AUC; summary of the method: as §2
Melanocortin receptor 4 [3] = target: T1, Melanocortin receptor 4 (Homo sapiens, UniProt P32245); test: Antagonist activity at human melanocortin 4 receptor expressed in CHOK1 cells assessed as inhibition of NDP-alpha-MSH-stimulated cAMP production; type: functional, cell-based; conditions: CHO-K1
T1 sequence (P32245 whole entry): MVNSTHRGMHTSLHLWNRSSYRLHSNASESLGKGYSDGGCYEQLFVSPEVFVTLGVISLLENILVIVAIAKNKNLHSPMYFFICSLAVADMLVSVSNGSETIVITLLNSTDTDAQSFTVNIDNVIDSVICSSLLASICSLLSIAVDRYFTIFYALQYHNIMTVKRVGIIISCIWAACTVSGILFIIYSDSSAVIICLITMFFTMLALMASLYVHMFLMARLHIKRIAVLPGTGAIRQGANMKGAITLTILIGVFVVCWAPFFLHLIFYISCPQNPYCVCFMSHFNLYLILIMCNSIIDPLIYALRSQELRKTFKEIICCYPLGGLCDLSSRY
Summary of the method: (§3)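 CHO-K1 cells stably expressing human MC4 receptor, suspended in RPMI 1640 with 0.5 mM IBMX and 0.2% protein cocktail, 7000 cells/well on anti-cAMP antibody-coated electrode plates. NDP-α-MSH concentration–response run with increasing test compound concentrations (agonist check at 10 µM alone), 40 min at 37 °C. Cells lysed, 2.5 nM ruthenium-labelled cAMP added, 90 min, then electrochemiluminescence read-out. Nonlinear regression; KB by Schild regression, logarithmic mean of three independent measurements.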

Melanocortin receptor 4 [4] = target: T1, Melanocortin receptor 4; test: Displacement of [125I]NDP-alphaMSH from human melanocortin 4 receptor expressed in CHOK1 cells; type: cell-based, CHO-K1; summary of the method: as §1
Melanocortin receptor 5 = Melanocortin receptor 5 (Homo sapiens, UniProt P33032); test: Displacement of [125I]NDP-alphaMSH from human melanocortin 5 receptor expressed in CHOK1 cells; type: cell-based, CHO-K1; summary of the method: as §1
Chain of Melanocortin receptor 5 (P33032 whole entry): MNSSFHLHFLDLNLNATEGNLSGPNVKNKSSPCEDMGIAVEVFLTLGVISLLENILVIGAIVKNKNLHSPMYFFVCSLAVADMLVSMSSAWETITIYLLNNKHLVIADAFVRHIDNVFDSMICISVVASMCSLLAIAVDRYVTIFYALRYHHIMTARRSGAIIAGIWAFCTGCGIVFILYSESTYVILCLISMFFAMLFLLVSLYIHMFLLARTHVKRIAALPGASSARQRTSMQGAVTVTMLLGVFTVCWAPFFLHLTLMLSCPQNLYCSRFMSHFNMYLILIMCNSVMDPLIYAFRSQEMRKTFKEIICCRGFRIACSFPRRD

[5] = target: Melanocyte-stimulating hormone receptor (Homo sapiens, UniProt Q01726); test: Displacement of [125I]NDP-alphaMSH from human melanocortin 1 receptor expressed in CHOK1 cells; type: cell-based, CHO-K1; summary of the method: as §1
Chain of Melanocyte-stimulating hormone receptor (Q01726 whole entry): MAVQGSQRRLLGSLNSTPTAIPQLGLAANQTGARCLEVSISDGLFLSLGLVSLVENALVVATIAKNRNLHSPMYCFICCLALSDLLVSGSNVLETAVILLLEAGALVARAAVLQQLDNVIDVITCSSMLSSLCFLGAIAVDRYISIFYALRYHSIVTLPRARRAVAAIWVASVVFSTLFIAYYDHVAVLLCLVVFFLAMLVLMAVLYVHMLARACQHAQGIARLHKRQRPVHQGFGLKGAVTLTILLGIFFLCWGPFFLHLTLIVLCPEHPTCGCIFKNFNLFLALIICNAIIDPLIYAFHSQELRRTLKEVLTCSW

Melanocortin receptor 4 [6] = target: T1, Melanocortin receptor 4; test: Agonist activity at human melanocortin 4 receptor expressed in CHOK1 cells assessed as stimulation of cAMP production at 10 uM; type: functional, cell-based; conditions: CHO-K1; summary of the method: as §3
[7] = target: Melanocortin receptor (M3 and M4) (Homo sapiens) (UniProt P32245+P41968); test: Selectivity for human MC4R over human MC3R; type: protein assay

Ki (Melanocortin receptor 4 [4]; read-out: Ki)	Compound	further results
2 nM	CC(=O)c1ccc(Nc2nc3ccc(C(=O)N(CCC(C)C)CCC(C)C)cc3n2CCCN2CCCCC2)cc1	Ki (Melanocortin receptor 3): 400 nM; half-life [1]: 5 h; Kp [2]: 2.9; Kb (Melanocortin receptor 4 [3]): 77 nM; Ki (Melanocortin receptor 5): 2200 nM; Ki [5]: 5200 nM; Activity (Melanocortin receptor 4 [6]): inactive
730 nM	CC(=O)c1ccc(Nc2nc3ccc(C(=O)N(CCC(C)C)CCC(C)C)cc3n2CC(C)(C)CN(C)C)cc1	
17000 nM	CCCN(CCC)C(=O)c1ccc2nc(Nc3cc(OC)c(OC)c(OC)c3)n(CCCN)c2c1	Ki (Melanocortin receptor 4 [4]; read-out: Log Ki (converted)): 17800 nM
2.9 nM	CC(C)CCN(CCC(C)C)C(=O)c1ccc2nc(-c3cc4ccccc4s3)n(CCCN3CCCCC3)c2c1	
12 nM	CC(=O)c1ccc(Nc2nc3ccc(C(=O)N(CCC(C)C)CCC(C)C)cc3n2CCCN(C)C)cc1	
78 nM	COCCNc1nc2ccc(C(=O)N(CCC(C)C)CCC(C)C)cc2n1CCCN1CCCCC1	
4.5 nM	CC(=O)c1cccc(Nc2nc3ccc(C(=O)N(CCC(C)C)CCC(C)C)cc3n2CCCN2CCCCC2)c1	
8.3 nM	CC(C)CCN(CCC(C)C)C(=O)c1ccc2nc(Nc3ccc(F)cc3)n(CCCN3CCCCC3)c2c1	
3.2 nM	CC(C)CCN(CCC(C)C)C(=O)c1ccc2nc(-c3cn(C)c4ccccc34)n(CCCN3CCCCC3)c2c1	
640 nM	CCCCCN(CCCCC)C(=O)c1ccc2nc(Nc3cc(OC)c(OC)c(OC)c3)n(CCCN)c2c1	
2.7 nM	CCC(=O)c1ccc(Nc2nc3ccc(C(=O)N(CCC(C)C)CCC(C)C)cc3n2CCCN2CCCCC2)cc1	
4.2 nM	CC(C)CCN(CCC(C)C)C(=O)c1ccc2nc(Nc3cccnc3)n(CCCN3CCCCC3)c2c1	
11000 nM	COc1cc(Nc2nc3ccc(C(=O)N(CC(C)C)CC(C)C)cc3n2CCCN)cc(OC)c1OC	Ki (Melanocortin receptor 4 [4]; read-out: Log Ki (converted)): 11700 nM
28 nM	COc1ccc(Cc2nc3ccc(C(=O)N(CCC(C)C)CCC(C)C)cc3n2CCCN2CCCCC2)cc1	
8.8 nM	CC(C)CCN(CCC(C)C)C(=O)c1ccc2nc(Nc3ccc(Cl)cc3)n(CCCN3CCCCC3)c2c1	
45 nM	COC(=O)c1ccc(-c2nc3ccc(C(=O)N(CCC(C)C)CCC(C)C)cc3n2CCCN2CCCCC2)cc1	
> 10000 nM	CC(=O)c1ccc(Nc2nc3ccc(C(=O)N(CCC(C)C)CCC(C)C)cc3n2CCCNC(=O)OC(C)(C)C)cc1	Ki (Melanocortin receptor 4 [4]; read-out: Log Ki (converted)): 85100 nM
4.9 nM	CC(=O)c1ccc(Nc2nc3ccc(C(=O)N(CCC(C)C)CCC(C)C)cc3n2CCCN2CCCC2)cc1	
7 nM	CC(C)CCN(CCC(C)C)C(=O)c1ccc2nc(-c3c[nH]c4ccccc34)n(CCCN3CCCCC3)c2c1	
1.7 nM	CC(C)CCN(CCC(C)C)C(=O)c1ccc2nc(Nc3ccc(C(=O)c4ccccc4)cc3)n(CCCN3CCCCC3)c2c1	
1000 nM	CCCCN(CCCC)C(=O)c1ccc2nc(Nc3cc(OC)c(OC)c(OC)c3)n(CCCN)c2c1	
5.2 nM	CC(C)CCN(CCC(C)C)C(=O)c1ccc2nc(Nc3ccc(-c4ccccc4)cc3)n(CCCN3CCCCC3)c2c1	
51 nM	CNCCCn1c(Nc2ccc(C(C)=O)cc2)nc2ccc(C(=O)N(CCC(C)C)CCC(C)C)cc21	
2300 nM	CC(=O)c1ccc(Nc2nc3ccc(C(=O)N(CCC(C)C)CCC(C)C)cc3n2CCCO)cc1	
45 nM	CC(=O)c1ccc(Nc2nc3ccc(C(=O)N(CCC(C)C)CCC(C)C)cc3n2CCCN2CCN(C)CC2)cc1	
50 nM	CC(=O)c1ccc(Nc2nc3ccc(C(=O)N(CCC(C)C)CCC(C)C)cc3n2C2CCN(C)CC2)cc1	

Ki (Melanocortin receptor 4 [4]; read-out: Ki)	Compound	further results
110 nM	CC(=O)c1ccccc1Nc1nc2ccc(C(=O)N(CCC(C)C)CCC(C)C)cc2n1CCCN1CCCCC1	
220 nM	CC(=O)c1ccc(Nc2nc3ccc(C(=O)N(CCC(C)C)CCC(C)C)cc3n2CCN)cc1	
7.5 nM	CC(C)CCN(CCC(C)C)C(=O)c1ccc2nc(Nc3ccc(Br)cc3)n(CCCN3CCCCC3)c2c1	
37 nM	COc1ccc(-c2nc3ccc(C(=O)N(CCC(C)C)CCC(C)C)cc3n2CCCN2CCCCC2)cc1	
7.9 nM	CCN(CC)CCCn1c(Nc2ccc(C(C)=O)cc2)nc2ccc(C(=O)N(CCC(C)C)CCC(C)C)cc21	
420 nM	COc1cc(Nc2nc3ccc(C(=O)N(CCC(C)C)CCC(C)C)cc3n2CCCN)cc(OC)c1OC	
3.9 nM	CC(=O)c1ccc(Cc2nc3ccc(C(=O)N(CCC(C)C)CCC(C)C)cc3n2CCCN2CCCCC2)cc1	Ki (Melanocortin receptor 3): 4500 nM; Kb (Melanocortin receptor 4 [3]): 14 nM; Ki (Melanocortin receptor 5): 5900 nM; Ki [5]: > 10000 nM; Activity (Melanocortin receptor 4 [6]): inactive
7.3 nM	CC(C)CCN(CCC(C)C)C(=O)c1ccc2nc(Nc3ccccc3)n(CCCN3CCCCC3)c2c1	
33 nM	CC(C)CCN(CCC(C)C)C(=O)c1ccc2nc(Nc3ccsc3)n(CCCN3CCCCC3)c2c1	
9.7 nM	CC(C)CCN(CCC(C)C)C(=O)c1ccc2nc(Nc3ccc(N4CCCCC4)cc3)n(CCCN3CCCCC3)c2c1	
60 nM	CC(=O)c1ccc(Nc2nc3ccc(C(=O)N(CCC(C)C)CCC(C)C)cc3n2CCCN)cc1	
770 nM	CC(=O)c1ccc(Nc2nc3ccc(C(=O)N(CC(C)C)CC(C)C)cc3n2CCCN)cc1	
3.3 nM	CNC(=O)c1ccc(Nc2nc3ccc(C(=O)N(CCC(C)C)CCC(C)C)cc3n2CCCN2CCCCC2)cc1	Ki (Melanocortin receptor 3): 130 nM; Kb (Melanocortin receptor 4 [3]): 3.2 nM; Fold change [7]: 40; Ki (Melanocortin receptor 5): 880 nM; Ki [5]: 9300 nM; Activity (Melanocortin receptor 4 [6]): inactive
0.9 nM	COC(=O)c1ccc(Nc2nc3ccc(C(=O)N(CCC(C)C)CCC(C)C)cc3n2CCCN2CCCCC2)cc1	
20 nM	CC(=O)c1ccc(-c2nc3ccc(C(=O)N(CCC(C)C)CCC(C)C)cc3n2CCCN2CCCCC2)cc1	
5.8 nM	CC(=O)c1ccc(CNc2nc3ccc(C(=O)N(CCC(C)C)CCC(C)C)cc3n2CCCN2CCCCC2)cc1	
31 nM	CC(=O)NCCNc1nc2ccc(C(=O)N(CCC(C)C)CCC(C)C)cc2n1CCCN1CCCCC1	
2.2 nM	CC(C)CCN(CCC(C)C)C(=O)c1ccc2nc(Nc3ccc([N+](=O)[O-])cc3)n(CCCN3CCCCC3)c2c1	
2.1 nM	CC(C)CCN(CCC(C)C)C(=O)c1ccc2nc(Nc3ccc(Oc4ccccc4)cc3)n(CCCN3CCCCC3)c2c1	
3.7 nM	CC(=O)Nc1ccc(Nc2nc3ccc(C(=O)N(CCC(C)C)CCC(C)C)cc3n2CCCN2CCCCC2)cc1	
130 nM	CC(=O)c1ccc(Nc2nc3ccc(C(=O)N(CCC(C)C)CCC(C)C)cc3n2CCCCN)cc1	
18 nM	CC(C)CCN(CCC(C)C)C(=O)c1ccc2nc(NCc3ccccc3)n(CCCN3CCCCC3)c2c1	
5 nM	COc1ccc(Nc2nc3ccc(C(=O)N(CCC(C)C)CCC(C)C)cc3n2CCCN2CCCCC2)cc1	
33 nM	CC(=O)c1ccc(Nc2nc3ccc(C(=O)N(CCC(C)C)CCC(C)C)cc3n2CCCN2CCOCC2)cc1	
6.5 nM	CC(C)CCN(CCC(C)C)C(=O)c1ccc2nc(Nc3ccc(C(N)=O)cc3)n(CCCN3CCCCC3)c2c1	
14 nM	CC(C)CCN(CCC(C)C)C(=O)c1ccc2nc(Nc3cccc4[nH]ccc34)n(CCCN3CCCCC3)c2c1	

Compound	Ki (Melanocortin receptor 4 [4]; read-out: Ki)	further results
COc1ccc(C(=O)c2nc3ccc(C(=O)N(CCC(C)C)CCC(C)C)cc3n2CCCN2CCCCC2)cc1	0.96 nM	Ki (Melanocortin receptor 3): 540 nM; Kb (Melanocortin receptor 4 [3]): 44 nM; Fold change [7]: 40; Ki (Melanocortin receptor 5): 1600 nM; Ki [5]: 7500 nM; Activity (Melanocortin receptor 4 [6]): inactive
